Experimental data gathered from unrelated publications.
Each line is one published result; the experiments were not run side by side.
Target: Dual serine/threonine and tyrosine protein kinase (DSTYK, Homo sapiens, UniProt Q6XUX3)
One construct used (Q6XUX3 1-929): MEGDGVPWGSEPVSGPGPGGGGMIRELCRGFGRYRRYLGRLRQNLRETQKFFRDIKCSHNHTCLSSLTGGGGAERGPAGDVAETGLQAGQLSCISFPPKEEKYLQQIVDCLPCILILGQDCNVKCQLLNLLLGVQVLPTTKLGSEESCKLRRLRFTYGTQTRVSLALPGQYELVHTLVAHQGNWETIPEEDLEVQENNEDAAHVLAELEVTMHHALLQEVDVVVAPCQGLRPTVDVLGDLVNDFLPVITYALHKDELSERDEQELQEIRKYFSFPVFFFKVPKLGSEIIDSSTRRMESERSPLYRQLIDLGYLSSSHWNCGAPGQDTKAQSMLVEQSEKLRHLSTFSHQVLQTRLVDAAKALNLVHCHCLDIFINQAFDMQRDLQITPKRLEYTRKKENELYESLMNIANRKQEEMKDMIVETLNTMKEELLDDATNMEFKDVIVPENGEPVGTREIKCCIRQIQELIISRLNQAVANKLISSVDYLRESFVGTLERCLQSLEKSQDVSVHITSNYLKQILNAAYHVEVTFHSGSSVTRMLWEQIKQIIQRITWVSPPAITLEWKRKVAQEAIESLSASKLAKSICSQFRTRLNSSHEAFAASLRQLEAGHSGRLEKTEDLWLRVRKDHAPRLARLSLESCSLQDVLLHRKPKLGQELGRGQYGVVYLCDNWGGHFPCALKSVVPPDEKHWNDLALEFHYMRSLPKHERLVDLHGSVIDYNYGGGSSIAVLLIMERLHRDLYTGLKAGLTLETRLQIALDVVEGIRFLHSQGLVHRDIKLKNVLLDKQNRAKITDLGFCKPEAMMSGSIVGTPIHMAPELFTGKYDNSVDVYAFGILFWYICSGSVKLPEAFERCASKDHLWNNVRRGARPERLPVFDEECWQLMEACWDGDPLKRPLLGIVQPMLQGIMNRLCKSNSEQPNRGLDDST

observed | mode | method | tested at | endpoint | value | SMILES
cell-free assay |  | competition with immobilised ligand | 1 µM | remaining binding | 76% | CSc1cccnc1N1CCN(Cc2nc3ccccc3[nH]2)CC1
binding |  |  | 1 µM | remaining binding | 97% | Cc1cnn2ncc(-c3ccnc(N(C)C)n3)c2c1
cell-free assay |  | competition with immobilised ligand | 1 µM | remaining binding | 100% | CC1=C(C#N)[C@@H](c2ccc3[nH]nc(C)c3c2)C(C#N)=C(c2ccc(Cl)cc2)N1
cell-free assay |  |  | 0.5 µM | remaining signal | 89.6% | O=C1Nc2ccc(Cl)cc2C1=Cc1cc(Cl)c(O)c(Cl)c1
enzyme activity | inhibitor | radiometric | 1 µM | remaining activity | 82% | CC(C)(C)c1nc(-c2cccc(NS(=O)(=O)c3c(F)cccc3F)c2F)c(-c2ccnc(N)n2)s1
cell-free assay |  | competition with immobilised ligand | 1 µM | remaining binding | 73% | CCCOc1ccc([C@H]2[C@H](C(=O)O)[C@@H](c3ccc4c(c3)OCO4)CN2CC(=O)Nc2c(CC)cccc2CC)cc1
enzyme activity | inhibitor |  | 0.5 µM | remaining activity | 94.3% | Cc1ccc(Nc2nccc(N(C)c3ccc4c(C)n(C)nc4c3)n2)cc1S(N)(=O)=O
cell-free assay | inhibitor |  | 20 µM | remaining signal | 2.8% | Nc1ncnc2occ(-c3ccc(NC(=O)Nc4cc(C(F)(F)F)ccc4F)cc3)c12
enzyme activity | inhibitor |  | 5 µM | remaining activity | 102% | O=C(Nc1cnn(-c2csc(C(=O)NC3COC3)c2)c1)Nc1ccccc1Cl
cell-free assay |  | competition with immobilised ligand | 1 µM | remaining binding | 97% | Cc1cc(-n2nc(Cc3cc(F)cc(C(F)(F)F)c3)nc2C)ccc1C(N)=O
enzyme activity | inhibitor | radiometric | 1 µM | remaining activity | 83% | CC(C)(C)c1nc2c(s1)c1nc(N)ncc1c1ccc(NS(=O)(=O)c3c(F)cccc3F)c(F)c12
enzyme activity | inhibitor |  | 10 µM | remaining activity | 96.6% | Cc1sc(C(=O)NC2COC2)cc1-n1cc(NC(=O)Nc2c(F)cccc2Cl)cn1
enzyme activity | inhibitor |  | 1 µM | remaining activity | 97.1% | CC(C)(O)[C@H]1CC[C@H](Nc2ccc3ncc(-c4cccc(C(F)(F)F)c4)n3n2)CC1
cell-free assay |  |  | 0.5 µM | remaining signal | 67.1% | N#CCCc1ccc2c(c1)-c1[nH]c3ccc([N+](=O)[O-])cc3c1CC(=O)N2
enzyme activity | inhibitor |  | 23.5 nM | remaining activity | 95% | Cc1ccc(C(=O)Nc2ccc(CN3CCN(C)CC3)c(C(F)(F)F)c2)cc1C#Cc1cnc2cccnn12
